Measurements: ChEMBL document CHEMBL1135825, “Antitumor AHMA linked to DNA minor groove binding agents: synthesis and biological evaluation” (J Med Chem, 2002)

Test system: not listed separately
Test: Cytotoxicity against human nasopharyngeal carcinoma BM-1
Assay type: functional
How it was run: (§1)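 XTT-tetrazolium growth assay, cells exposed 72 h to six to seven concentrations per compound. Phenazine methosulfate-XTT added for 6 h at 37 °C, then absorbance read at 450 and 630 nm. IC50 derived from median-effect plot of dose-effect data.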

Row | SMILES | IC50
1 | CN(C)CCNC(=O)c1cc(NC(=O)c2cc(NC(=O)CCC(=O)Nc3cc(CO)cc(Nc4c5ccccc5nc5ccccc45)c3)cn2C)cn1C | 8.6 µM
2 | CN1CCN(c2ccc3nc(-c4ccc5nc(-c6ccc(OCCCC(=O)Nc7cc(CO)cc(Nc8c9ccccc9nc9ccccc89)c7)cc6)[nH]c5c4)[nH]c3c2)CC1 | > 100 µM
3 | CN(C)CCNC(=O)c1cc(NC(=O)c2cc(NC(=O)CCCC(=O)Nc3cc(CO)cc(Nc4c5ccccc5nc5ccccc45)c3)cn2C)cn1C | 77.8 µM
4 | CCOC(=O)Nc1cc(COC(=O)CCCC(=O)Nc2cc(C(=O)NCCN(C)C)n(C)c2)cc(Nc2c3ccccc3nc3ccccc23)c1 | 0.08 µM
5 | CN(C)CCNC(=O)c1cc(NC(=O)CCC(=O)Nc2cc(CO)cc(Nc3c4ccccc4nc4ccccc34)c2)cn1C | 7 µM

Test system: CCRF-CEM
Test: (§2) Cytotoxicity against human T-cell acute lymphocytic leukemia CCRF-CEM
Assay type: functional, cell-based
How it was run: as §1

Row | SMILES | IC50
6 | CCOC(=O)Nc1cc(COC(=O)CCCC(=O)Nc2cc(C(=O)NCCN(C)C)n(C)c2)cc(Nc2c3ccccc3nc3ccccc23)c1 | 17.6 µM

Test system: CCRF-CEM
Test: as §2
Assay type: cell-based
How it was run: as §1

Row | SMILES | IC50
7 | CN1CCN(c2ccc3nc(-c4ccc5nc(-c6ccc(OCCCC(=O)Nc7cc(CO)cc(Nc8c9ccccc9nc9ccccc89)c7)cc6)[nH]c5c4)[nH]c3c2)CC1 | > 100 µM

Test system: not listed separately
Test: Cytotoxicity against human Glioblastoma multiformi DBTRG
Assay type: functional
How it was run: as §1

Row | SMILES | IC50
8 | CN(C)CCNC(=O)c1cc(NC(=O)c2cc(NC(=O)CCC(=O)Nc3cc(CO)cc(Nc4c5ccccc5nc5ccccc45)c3)cn2C)cn1C | 20 µM
9 | CN1CCN(c2ccc3nc(-c4ccc5nc(-c6ccc(OCCCC(=O)Nc7cc(CO)cc(Nc8c9ccccc9nc9ccccc89)c7)cc6)[nH]c5c4)[nH]c3c2)CC1 | > 100 µM
10 | CN(C)CCNC(=O)c1cc(NC(=O)c2cc(NC(=O)CCCC(=O)Nc3cc(CO)cc(Nc4c5ccccc5nc5ccccc45)c3)cn2C)cn1C | > 100 µM
11 | CCOC(=O)Nc1cc(COC(=O)CCCC(=O)Nc2cc(C(=O)NCCN(C)C)n(C)c2)cc(Nc2c3ccccc3nc3ccccc23)c1 | 0.4 µM
12 | CN(C)CCNC(=O)c1cc(NC(=O)CCC(=O)Nc2cc(CO)cc(Nc3c4ccccc4nc4ccccc34)c2)cn1C | 8.1 µM

Test system: Nucleic Acid
Test: Percentage of protein-linked DNA breaks.
Assay type: functional
Parameters: concentration or dose not given beside the values
How it was run: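 Log-phase cells labeled 24 h with [14C]-thymidine, trypsinized, resuspended at 5 × 10⁵ cells/mL and shaken 1 h at 37 °C in suspension. Drug at 10 μM added for 0.5 h. Protein-linked DNA breaks quantified by potassium-SDS coprecipitation and reported as percentage.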

Row | SMILES | Activity
13 | CN(C)CCNC(=O)c1cc(NC(=O)c2cc(NC(=O)CCC(=O)Nc3cc(CO)cc(Nc4c5ccccc5nc5ccccc45)c3)cn2C)cn1C | 3.3%
14 | CN(C)CCNC(=O)c1cc(NC(=O)c2cc(NC(=O)CCCC(=O)Nc3cc(CO)cc(Nc4c5ccccc5nc5ccccc45)c3)cn2C)cn1C | 0%
15 | CCOC(=O)Nc1cc(COC(=O)CCCC(=O)Nc2cc(C(=O)NCCN(C)C)n(C)c2)cc(Nc2c3ccccc3nc3ccccc23)c1 | 4.6%
16 | CN(C)CCNC(=O)c1cc(NC(=O)CCC(=O)Nc2cc(CO)cc(Nc3c4ccccc4nc4ccccc34)c2)cn1C | 3.3%

Test system: HONE1 cell line
Test: Cytotoxicity against human nasopharyngeal carcinoma HONE-1
Assay type: functional, cell-based
How it was run: as §1

Row | SMILES | IC50
17 | CN(C)CCNC(=O)c1cc(NC(=O)c2cc(NC(=O)CCC(=O)Nc3cc(CO)cc(Nc4c5ccccc5nc5ccccc45)c3)cn2C)cn1C | 2400 nM
18 | CN1CCN(c2ccc3nc(-c4ccc5nc(-c6ccc(OCCCC(=O)Nc7cc(CO)cc(Nc8c9ccccc9nc9ccccc89)c7)cc6)[nH]c5c4)[nH]c3c2)CC1 | > 100000 nM
19 | CN(C)CCNC(=O)c1cc(NC(=O)c2cc(NC(=O)CCCC(=O)Nc3cc(CO)cc(Nc4c5ccccc5nc5ccccc45)c3)cn2C)cn1C | 63900 nM
20 | CCOC(=O)Nc1cc(COC(=O)CCCC(=O)Nc2cc(C(=O)NCCN(C)C)n(C)c2)cc(Nc2c3ccccc3nc3ccccc23)c1 | 800 nM
21 | CN(C)CCNC(=O)c1cc(NC(=O)CCC(=O)Nc2cc(CO)cc(Nc3c4ccccc4nc4ccccc34)c2)cn1C | 850 nM

Test system: HT-29
Test: Cytotoxicity against human colon HT-29 cell line
Assay type: functional, cell-based
How it was run: as §1

Row | SMILES | IC50
22 | CN(C)CCNC(=O)c1cc(NC(=O)c2cc(NC(=O)CCC(=O)Nc3cc(CO)cc(Nc4c5ccccc5nc5ccccc45)c3)cn2C)cn1C | 4.4 µM
23 | CN1CCN(c2ccc3nc(-c4ccc5nc(-c6ccc(OCCCC(=O)Nc7cc(CO)cc(Nc8c9ccccc9nc9ccccc89)c7)cc6)[nH]c5c4)[nH]c3c2)CC1 | > 100 µM
24 | CN(C)CCNC(=O)c1cc(NC(=O)c2cc(NC(=O)CCCC(=O)Nc3cc(CO)cc(Nc4c5ccccc5nc5ccccc45)c3)cn2C)cn1C | > 100 µM
25 | CCOC(=O)Nc1cc(COC(=O)CCCC(=O)Nc2cc(C(=O)NCCN(C)C)n(C)c2)cc(Nc2c3ccccc3nc3ccccc23)c1 | 0.75 µM
26 | CN(C)CCNC(=O)c1cc(NC(=O)CCC(=O)Nc2cc(CO)cc(Nc3c4ccccc4nc4ccccc34)c2)cn1C | 1.7 µM

Test system: HepG2
Test: Cytotoxicity against human hepatoma Hepa-G2
Assay type: functional, cell-based
How it was run: as §1

Row | SMILES | IC50
27 | CN(C)CCNC(=O)c1cc(NC(=O)c2cc(NC(=O)CCC(=O)Nc3cc(CO)cc(Nc4c5ccccc5nc5ccccc45)c3)cn2C)cn1C | 7 µM
28 | CN1CCN(c2ccc3nc(-c4ccc5nc(-c6ccc(OCCCC(=O)Nc7cc(CO)cc(Nc8c9ccccc9nc9ccccc89)c7)cc6)[nH]c5c4)[nH]c3c2)CC1 | > 100 µM
29 | CN(C)CCNC(=O)c1cc(NC(=O)c2cc(NC(=O)CCCC(=O)Nc3cc(CO)cc(Nc4c5ccccc5nc5ccccc45)c3)cn2C)cn1C | 68 µM
30 | CCOC(=O)Nc1cc(COC(=O)CCCC(=O)Nc2cc(C(=O)NCCN(C)C)n(C)c2)cc(Nc2c3ccccc3nc3ccccc23)c1 | 0.08 µM
31 | CN(C)CCNC(=O)c1cc(NC(=O)CCC(=O)Nc2cc(CO)cc(Nc3c4ccccc4nc4ccccc34)c2)cn1C | 4.2 µM

Test system: MX1
Test: Cytotoxicity against human Breast carcinoma MX-1
Assay type: functional, cell-based
How it was run: as §1

Row | SMILES | IC50
32 | CN1CCN(c2ccc3nc(-c4ccc5nc(-c6ccc(OCCCC(=O)Nc7cc(CO)cc(Nc8c9ccccc9nc9ccccc89)c7)cc6)[nH]c5c4)[nH]c3c2)CC1 | > 100000 nM
33 | CCOC(=O)Nc1cc(COC(=O)CCCC(=O)Nc2cc(C(=O)NCCN(C)C)n(C)c2)cc(Nc2c3ccccc3nc3ccccc23)c1 | 85 nM

Test system: TSGH
Test: In vitro cytotoxicity against human TSGH
Assay type: functional, cell-based
How it was run: as §1

Row | SMILES | IC50
34 | CN(C)CCNC(=O)c1cc(NC(=O)c2cc(NC(=O)CCC(=O)Nc3cc(CO)cc(Nc4c5ccccc5nc5ccccc45)c3)cn2C)cn1C | 4.8 µM
35 | CN1CCN(c2ccc3nc(-c4ccc5nc(-c6ccc(OCCCC(=O)Nc7cc(CO)cc(Nc8c9ccccc9nc9ccccc89)c7)cc6)[nH]c5c4)[nH]c3c2)CC1 | > 100 µM
36 | CN(C)CCNC(=O)c1cc(NC(=O)c2cc(NC(=O)CCCC(=O)Nc3cc(CO)cc(Nc4c5ccccc5nc5ccccc45)c3)cn2C)cn1C | 36.4 µM
37 | CCOC(=O)Nc1cc(COC(=O)CCCC(=O)Nc2cc(C(=O)NCCN(C)C)n(C)c2)cc(Nc2c3ccccc3nc3ccccc23)c1 | 1.2 µM
38 | CN(C)CCNC(=O)c1cc(NC(=O)CCC(=O)Nc2cc(CO)cc(Nc3c4ccccc4nc4ccccc34)c2)cn1C | 4.6 µM
